Compounds with a hit are over-represented: about 3.4% of the library has one in this group of screens.
IMP-1 inh: inhibitors of Pseudomonas aeruginosa IMP-1 metallo-beta-lactamase | purified IMP-1, nitrocefin hydrolysis, epi-absorbance fluorescence | inhibition, % at 5.6 µM | 290,000 compounds, 0.45% hits;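 active = inhibition above the mean plus 3 SD of all compounds in the same screening run, cut at about 4.5% in these data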;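 also: 0% = IMP-1 with DMSO and 100% = DMSO wells lacking enzyme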
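assay system = purified recombinant IMP-1 metallo-beta-lactamase enzyme | schedule = 15 min preincubation plus 25 min reaction at 25 °C | signal = Epi-absorbance fluorescence, 480 nm excitation, 530 nm emission | read-out basis = percent inhibition from optical density relative to buffer-blank wells | controls = IMP-1 with DMSO as 0%, enzyme-free DMSO as 100%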
VIM-2 inh: blocks Pseudomonas aeruginosa VIM-2 metallo-beta-lactamase | purified VIM-2, nitrocefin hydrolysis, epi-absorbance fluorescence | inhibition, % at 5.6 µM | 290,000 compounds, 0.89% hits;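 active = inhibition above the mean of all tested compounds plus 3 SD, cutoff set per screening run, cut at about 7.5% in these data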;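 also: red hydrolysis product quenches plate fluorescence so inhibitors raise well fluorescence; 0% = enzyme with DMSO and 100% = DMSO without enzyme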
ANO1 activ: activators or potentiators of mouse TMEM16A chloride channel | B-score at 10 µM | HEK293 TMEM16A/YFP-H148Q/I152L, iodide quench fluorescence; hits give low values | AID 623877 | 340,000 compounds, 0.3% hits | Q8BHY3;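 active = fluorescence-ratio B-score plate-corrected deviation score at least 3 library SD below zero, with starting fluorescence score within 5 deviations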;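 also: channel opened by trigger with iodide after compound preincubation; score built on the fluorescence ratio of max minus min over baseline; more negative score means more quench and so TMEM16A activation or potentiation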
ANO1 block: inhibitors of mouse TMEM16A calcium-activated chloride channel | HEK293 TMEM16A/YFP iodide influx fluorescence, ionomycin | 310,000 compounds, 1.2% hits | Q8BHY3 | AID 588511 | normalized B-score (activity score, 25-100; higher = stronger inhibition) at 10 µM;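 active = ratio plate-corrected score three or more library SD toward inhibition, starting fluorescence score within five deviations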;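 also: score derived from kinetic fluorescence span divided by baseline fluorescence per well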
CHT block: human CHT choline transport inhibition; Q9GZV3; CHT-expressing cells, membrane potential dye, choline response; hits give low values; B-score at 10 µM; 310,000 compounds, 0.86% hits; AID 488975;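 active = B-score over 3 SD under the library average, and starting fluorescence ratio not unusually high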;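 also: choline stimulus applied at its EC90 after an EC20 pre-addition; B-score computed on integrated fluorescence ratio after choline addition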
Target sequence (Q9GZV3 whole entry, looked up): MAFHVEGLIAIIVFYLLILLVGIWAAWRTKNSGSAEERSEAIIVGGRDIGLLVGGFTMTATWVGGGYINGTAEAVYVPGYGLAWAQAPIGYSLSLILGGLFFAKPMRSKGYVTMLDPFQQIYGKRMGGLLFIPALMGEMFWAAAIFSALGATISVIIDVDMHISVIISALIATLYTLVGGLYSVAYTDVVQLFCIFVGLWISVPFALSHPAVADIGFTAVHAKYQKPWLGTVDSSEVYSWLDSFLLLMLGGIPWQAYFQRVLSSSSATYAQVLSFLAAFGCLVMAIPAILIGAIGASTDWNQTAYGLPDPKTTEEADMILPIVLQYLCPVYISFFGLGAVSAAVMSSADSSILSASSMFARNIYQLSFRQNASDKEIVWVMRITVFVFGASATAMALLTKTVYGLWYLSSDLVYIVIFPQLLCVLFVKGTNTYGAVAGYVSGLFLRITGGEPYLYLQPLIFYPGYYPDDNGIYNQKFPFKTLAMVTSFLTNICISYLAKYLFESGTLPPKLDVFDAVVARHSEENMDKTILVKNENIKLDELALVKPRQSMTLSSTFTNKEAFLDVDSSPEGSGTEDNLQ
CHT PAM: human CHT allosteric activation; 310,000 compounds, 0.49% hits; B-score at 10 µM; AID 488977; CHT-expressing cells, membrane potential dye, choline EC20; hits give high values; LV-AA mutant CHT in HEK293 cells;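 active = initial fluorescence not abnormally high and integrated response B-score, plate-corrected, over 3 SD above library mean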
TMEM16A reconf: re-confirmation of mouse TMEM16A chloride channel inhibitors. AID 652189. inhibition, % at 10 µM. shares compounds with ANO1 block. 2,300 compounds, 39% hits. HEK293 TMEM16A/YFP-H148Q, iodide quench fluorescence; ionomycin added to raise cell calcium;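 active = mean duplicate percent inhibition, scaled so buffer wells are 0 and the reference blocker 100, over three buffer SD above buffer mean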
HEK293 Ca mobil: alters calcium mobilization in TMEM16A HEK293 cells, counter-screen; shares compounds with ANO1 block; TMEM16A/YFP HEK293, Fluo4 calcium mobilization; calcium response (% of ionomycin), % at 10 µM; 2,300 compounds, 2% hits;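 active = duplicate-averaged calcium signal over 20% of the ionomycin maximum, relative to buffer baseline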;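 also: each well's signal is peak minus trough fluorescence divided by its pre-addition baseline; 0% = buffer wells and 100% = ionomycin wells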
YFP-HEK293 quench: counter-screen for TMEM16A inhibitors: effect in parental YFP-HEK293 cells; shares compounds with ANO1 block; iodide YFP quench, ionomycin; YFP ratio F(max-min)/F0 at 10 µM; 2,300 tested, under 10 active; AID 652233;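 active = yellow fluorescent protein signal ratio exceeding the buffer control mean by over 5 SD of those controls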;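 also: ratio is mean of duplicate wells from kinetic YFP trace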
ClC-1 rat inh: selectivity of TMEM16A inhibitors: inhibition of rat ClC-1 chloride channel | ratio percent, % at 10 µM | AID 652236 | CHO ClC-1-YFP, iodide influx fluorescence quench; iodide control reads 0, buffer control 100 | shares compounds with ANO1 block | 2,300 tested, under 10 active;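 active = duplicate-mean ratio percent above the mean of iodide-only control wells, which defines zero, plus 5 of their SD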;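 also: higher percent means stronger block of ClC-1 iodide influx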
An asterisk follows results filed as active; i = inactive; · = no result shown; ! = not active in a repeat.

SMILES | IMP-1 inh | VIM-2 inh | ANO1 activ | ANO1 block | CHT block | CHT PAM | TMEM16A reconf | HEK293 Ca mobil | YFP-HEK293 quench | ClC-1 rat inh
COc1ccc(NC(=O)c2cc([N+](=O)[O-])ccc2N2CCCC2)cc1S(N)(=O)=O | · | · | i | · | · | · | · | · | · | ·
CCN(CC(=O)Nc1c(F)cccc1F)C(=O)c1ccc(S(=O)(=O)N2CCCC2)cc1 | · | · | i | i | i | i | · | · | · | ·
O=C(O)c1cc2c(ccc3ccccc32)oc1=O | -4 | 0 | i | i | i | i | · | · | · | ·
CCN(CCO)c1nc(N2CCCCC2)c2cnn(C)c2n1 | -2 | 4 | i | i | i | i | · | · | · | ·
Cc1ccccc1NC(=O)c1ccc(CN2CCc3ccccc3C2)cc1 | -2 | -1 | i | i | i | i | · | · | · | ·
COc1ccc(C)cc1NC(=O)NCCC1=CCCCC1 | -4 | -1 | i | 100* | i | i | i | i | -0.87 | -5
O=C(N[C@@H](Cc1c[nH]c2ccccc12)C(=O)O)c1ccccc1Cl | 0 | -1 | i | 25* | i | i | i | i | -1.2 | 5
O=[N+]([O-])c1ccc(N2CCN(C(=S)NC3CCCCC3)CC2)cc1 | -2 | -2 | i | 25* | i | i | i | i | -0.99 | -21
Cc1ccc(Cn2c(SCC(N)=O)nc3c2c(=O)n(C)c(=O)n3C)cc1 | -6 | -2 | i | i | i | i | · | · | · | ·
O=C(Nc1cccc(F)c1)N(Cc1ccc(Cl)cc1)CC(O)C(F)(F)F (configuration not stated) | -2 | -2 | i | 100* | i | i | 78%* | i | -0.89 | -19
CN1CCN(C2CCCCCC2)CC1 | -1 | -4 | i | 25* | i | i | i | i | -0.8 | -10
CN1CCN(C(=O)/C(=C/c2ccccc2)c2ccccc2)CC1 | -3 | -4 | i | 25* | i | i | i | i | -0.95 | -2
C=CCc1ccc(OCCOCCOc2ccccc2[N+](=O)[O-])c(OC)c1 | -4 | -5 | i | 100* | i | i | i | i | -1.1 | -11
CCCNC(=O)COCc1cc(-c2ccc3c(c2)OCO3)on1 | -2 | -2 | i | i | i | i | · | · | · | ·
CCC(=O)N(C1=C(NC)C(=O)c2ccccc2C1=O)C(C)C | 0 | -3 | i | i | i | i | · | · | · | ·
CN(C)S(=O)(=O)c1cccc(COC(=O)c2ccc(Cl)cc2O)c1 | -2 | -1 | i | 100* | i | i | 28%* | i | -0.88 | -24
CC(=O)c1ccc(NC(=O)c2ccc(CSc3ccccc3)o2)cc1 | -2 | -2 | i | 100* | i | i | 22%* | i | -0.89 | -9
NS(=O)(=O)c1ccc2c(c1)C1C=CCC1C(C1CC=CCC1)N2 (configuration not stated) | 13* | 0 | i | 100* | i | i | i | i | -0.83 | -7
Cc1sc(NC(=O)CSc2nnc3scc(-c4ccccc4)n23)c(C#N)c1C | -3 | -2 | i | 25* | i | i | i | i | -1.1 | -8
Cc1cccc(S(=O)(=O)C(C#N)c2nc3ccccc3nc2N2CCOCC2)c1 (configuration not stated) | 3 | -1 | i | 100* | i | i | i | i | -1 | -14
CCOC(=O)c1sc(NC(=O)c2cccc(S(=O)(=O)N3CCc4ccccc43)c2)c(C#N)c1C | -2 | -4 | i | 25* | i | i | 26%* | i | -0.89 | -5
CCN(C(=O)COC(=O)c1cnc(C)cn1)C1CCCCC1 | -4 | -3 | i | 100* | i | i | i | i | -1.2 | 0
CCCOc1ccc(C(=O)Nc2cc(S(=O)(=O)N3CCOCC3)ccc2N2CCN(CC)CC2)cc1OC | · | · | i | · | · | · | · | · | · | ·
Cc1nc2ccccc2cc1OCc1ccccc1 | 0 | -1 | i | 100* | i | i | 32%* | i | -0.95 | -20
CC(C)Cc1nc2ccccc2[nH]1 | -2 | -3 | i | i | i | i | · | · | · | ·
SMILES | IMP-1 inh | VIM-2 inh | ANO1 activ | ANO1 block | CHT block | CHT PAM | TMEM16A reconf | HEK293 Ca mobil | YFP-HEK293 quench | ClC-1 rat inh
CCC1(C)Cc2c(sc3[nH]c(=O)[nH]c(=O)c23)CS1 (configuration not stated) | -4 | 0 | i | 100* | i | i | i | i | -1.1 | -10
CCCSc1nsc(NC(=O)C(c2ccccc2)c2ccccc2)n1 | -4 | -1 | i | i | i | i | · | · | · | ·
Cc1nc2ccc(N=NN(C)C)cc2[nH]1 | -2 | 0 | i | i | i | i | · | · | · | ·
COc1ccc2c(c1)CCc1c(C(=O)NC3CCCCC3)noc1-2 | -2 | -1 | i | 100* | i | i | i | i | -0.84 | -4
Cc1ccc(CSc2nc3nc(C)cc(C)n3n2)cc1 | -2 | 1 | i | i | i | i | · | · | · | ·
Cc1ccc(NC(=O)c2ccc(S(=O)(=O)N(C)c3ccccc3)cc2)cc1S(=O)(=O)N1CCOCC1 | · | · | i | · | · | · | · | · | · | ·
O=C(Cc1ccc(Cl)cc1)Nc1ccncc1 | -2 | -3 | i | 25* | i | i | i | i | -0.84 | -14

Bioassay records (PubChem BioAssay)
